Source: ChEMBL document CHEMBL2321814, “Sulfocoumarins (1,2-benzoxathiine-2,2-dioxides): a class of potent and isoform-selective inhibitors of tumor-associated carbonic anhydrases” (J Med Chem, 2013)
Active and inactive are the calls of the source. The rule behind the calls is not given here.

Columns and labels:
Carbonic anhydrase 9 [1] = target: T1, Carbonic anhydrase 9 (Homo sapiens, UniProt Q16790); assay: Inhibition of human recombinant transmembrane CA9 catalytic domain after 15 mins by stopped-flow CO2 hydration method
Summary of the method: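 Recombinant CA IX catalytic domain was preincubated with inhibitor for 15 min at room temperature. CO2 hydration was followed by stopped-flow with phenol red (0.2 mM, 557 nm) in 20 mM Hepes pH 7.5 with 20 mM Na2SO4, CO2 1.7–17 mM. Initial rates came from at least six traces of the first 5–10% of reaction, minus uncatalyzed rates. Inhibitor dilutions went down to 0.01 nM in water.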

Carbonic anhydrase 2 [2] = target: Carbonic anhydrase 2 (Homo sapiens, UniProt P00918, A65S/N67Q); assay: Inhibition of human CA2 Ala65Ser and Asn67Gln double mutant expressed in Escherichia coli strain BL21 (DE3) after 6 hrs by stopped-flow CO2 hydration method
Summary of the method: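 CA II mutant mimicking the CA IX active site was expressed in E. coli BL21(DE3), IPTG-induced, and purified by His-trap, gel filtration and Mono-Q. Enzyme and inhibitor were preincubated 6 h at 4 °C. Stopped-flow CO2 hydration used phenol red (0.2 mM, 557 nm), 20 mM Hepes pH 7.5, 20 mM Na2SO4 and CO2 1.7–17 mM, with uncatalyzed rates subtracted. Three assays were run.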

Carbonic anhydrase 9 [3] = target: T1, Carbonic anhydrase 9
Carbonic anhydrase 2 [4] = target: Carbonic anhydrase 2 (Homo sapiens, UniProt P00918); assay: Inhibition of full length human recombinant CA2 cytosolic isoform after 6 hrs by stopped-flow CO2 hydration method
Carbonic anhydrase 1 = Carbonic anhydrase 1 (Homo sapiens, UniProt P00915); assay: Inhibition of full length human recombinant CA1 cytosolic isoform after 6 hrs by stopped-flow CO2 hydration method
Carbonic anhydrase 1, sequence (P00915 whole entry, canonical isoform): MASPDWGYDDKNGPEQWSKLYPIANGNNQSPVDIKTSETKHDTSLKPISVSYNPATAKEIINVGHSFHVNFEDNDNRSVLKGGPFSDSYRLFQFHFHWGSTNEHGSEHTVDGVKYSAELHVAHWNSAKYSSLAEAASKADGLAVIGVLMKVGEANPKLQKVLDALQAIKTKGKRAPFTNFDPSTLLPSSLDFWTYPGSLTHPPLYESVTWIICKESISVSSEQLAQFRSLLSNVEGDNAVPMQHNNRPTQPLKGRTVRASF

Row | SMILES | inhibition (Carbonic anhydrase 9 [1]) | Ki (Carbonic anhydrase 2 [2]) [µM] | Ki (Carbonic anhydrase 9 [3]) [µM] | Ki (Carbonic anhydrase 2 [4]) [µM] | Ki (Carbonic anhydrase 1) [µM]
1 | O=S1(=O)C=Cc2cc(O)ccc2O1 | inactive | 0.8 | 0.3 | > 100 | –
2 | O=[N+]([O-])c1ccc2c(c1)C=CS(=O)(=O)O2 | inactive | – | 3.77 | > 100 | –
3 | O=S1(=O)C=Cc2cc(OCc3ccccc3)ccc2O1 | inactive | 2.37 | 0.275 | > 100 | –
4 | COc1ccc(-c2cn(-c3ccc4c(c3)C=CS(=O)(=O)O4)nn2)cc1 | inactive | – | 0.018 | – | –
5 | O=S1(=O)C=Cc2c(ccc3ccccc23)O1 | inactive | – | 0.375 | > 100 | > 100
6 | O=S1(=O)C=Cc2cc(Br)ccc2O1 | inactive | 0.93 | 6.83 | > 100 | > 100
7 | O=c1ccc2ccccc2o1 | inactive | – | – | – | –
8 | O=S1(=O)C=Cc2cc(-n3cc(CO)nn3)ccc2O1 | inactive | – | 0.058 | – | –
9 | CCOC(=O)c1cn(-c2ccc3c(c2)C=CS(=O)(=O)O3)nn1 | inactive | – | 0.086 | – | –
10 | COc1cc2oc(=O)ccc2cc1[C@@H](O)CC(C)C | inactive | – | – | – | –
11 | O=S1(=O)C=Cc2cc(-n3cc(-c4cccc(C(F)(F)F)c4)nn3)ccc2O1 | inactive | – | 0.048 | – | –
12 | O=S1(=O)C=Cc2cc(-n3cc(-c4ccc(OC(F)(F)F)cc4)nn3)ccc2O1 | inactive | – | 0.074 | – | –
13 | C[Si](C)(C)c1cn(-c2ccc3c(c2)C=CS(=O)(=O)O3)nn1 | inactive | – | 0.06 | – | –
14 | COc1cccc(-c2cn(-c3ccc4c(c3)C=CS(=O)(=O)O4)nn2)c1 | inactive | – | 0.049 | – | –
15 | CCN(CC)Cc1cn(-c2ccc3c(c2)C=CS(=O)(=O)O3)nn1 | inactive | – | 0.025 | – | –
16 | O=S1(=O)C=Cc2cc(Cl)cc(Cl)c2O1 | inactive | – | 3.26 | > 100 | > 100
17 | O=S1(=O)C=Cc2cc(-n3cc(-c4ccccc4)nn3)ccc2O1 | inactive | – | 0.029 | – | –
18 | Nc1ccc2c(c1)C=CS(=O)(=O)O2 | inactive | – | 0.046 | – | –
19 | COC(=O)c1cn(-c2ccc3c(c2)C=CS(=O)(=O)O3)nn1 | inactive | – | 0.95 | – | –
